Source: PubChem BioAssay
Most compounds without a hit are left out; they make up all but 8.9% or so of the library.
HSV augment = increases HSV replication in cells | maximum fold increase | hit rate 0.005% among 220,000 | HSV replication augmentation in cells, fold increase | AID 1956; in the data active = maximum fold increase above about 1.5; inconclusive = no clear call, values can overlap the other calls; tested in PC3 cells
Dynein cargo inh = blocks dynein driven cargo transport along microtubules | z-score, hits read low | 3617.4 mouse cells, GR-EGFP nuclear translocation imaging; test concentration mostly 20 µM; stimulated with dexamethasone, 1 µM; stronger effect = lower value | AID 1381 | hit rate 0.47% among 220,000;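 active = plate z-score of nuclear minus cytoplasmic receptor signal below a set negative limit, without overly bright fluorescence or cell loss, cut at about -3.5 in these data, passing the limit was not always enough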;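 also: z-score of nuclear minus cytoplasmic ring GR-EGFP intensity difference per well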
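Buffer or medium: Induction medium lacking tetracycline, stripped serum | Also added: Dexamethasone agonist, 1.0 µM final, for 30 min | Timing: 48 h induction, 1 h compound, 30 min dex at 37 °C | Detection: Formaldehyde fixation, Hoechst nuclear stain, 10x automated fluorescence imaging | Measure: Nuclear versus cytoplasmic GR-EGFP signal, averaged per well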
MT stabilize HCS = microtubule stabilization, imaging screen | HeLa tubulin immunostaining HCS, 24 h; share of cells brighter than vehicle mean+2SD | % tubulin-high responders, % at 10 µM | hit rate 0.83% among 200,000;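 active = plate Z-score above 3 for both tubulin-high and condensed-nucleus cell shares, with cell loss under 80%, at 10 µM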;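 also: anti alpha tubulin signal scored within the nucleus-defined area of each cell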
Lmaj promast = reduces viability of Leishmania major promastigotes; resazurin fluorescence viability; inhibition, % at 10 µM; hit rate 9% among 200,000; in the data active = inhibition above about 50%;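 also: promastigotes grown with compound for 44 hours at 28 °C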
bCat nuc transl = beta-catenin nuclear translocation modulation; HeLa beta-catenin nuclear translocation, immunofluorescence imaging; nuclear translocation activity, % at 5 µM; hit rate 0.3% among 190,000; AID 1665;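 active = nuclear translocation activity above 50% at 5 µM, with a well cell count of 50 or more; inconclusive = wells under 50 cells across six images, flagged as toxic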;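 also: per-cell ratio of nuclear to cytoplasmic median beta-catenin stain intensity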
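Read-out: Nuclear/cytoplasmic beta-catenin signal ratio, % activation | Assay system: Human HeLa cell line | Times: 24 h compound exposure at 37°C, 5% CO2 | Signal: Fluorescence imaging of beta-catenin antibody stain plus DAPI | Dosing: 5 µM primary, 0.02–20 µM confirmation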
Of the large screens only hits and unclear results are named; the others gave an inactive call.

CCc1nnc(NC(=O)CCC(=O)Nc2ccccc2)s1	none (no result: bCat nuc transl)
c1ccc2[nH]c3cc4ncnc4cc3nc2c1	Lmaj promast 99 (no result: bCat nuc transl)
O=C(CCCn1cnc([N+](=O)[O-])n1)Nc1ccc(F)c(Cl)c1	Lmaj promast 83
O=C(Nc1cc(S(=O)(=O)N2CCCC2)ccc1OCC(F)(F)F)c1ccccc1F	none
COc1ccc(CNC[C@@H](CCCCN(C)Cc2ccc(OC)cc2)N2C[C@H](c3ccccc3)N(CCc3ccc(Cl)c(Cl)c3)C(=O)C2=O)cc1	Lmaj promast 100, bCat nuc transl inconclusive
COc1cnc(-c2ccccn2)nc1Sc1ccccc1	Lmaj promast 100.3
Cc1ccc(S(=O)(=O)N(C(=O)c2ccncc2)c2ccc(OC(=O)c3ccncc3)c3ccccc23)c(C)c1	Lmaj promast 98
C/C(=N\OCC(=O)Nn1c(C)nc2ccccc2c1=O)c1cccs1	none (no result: MT stabilize HCS, Lmaj promast)
COc1cc2oc3ccccc3c2cc1N(CC(=O)N(C)C)S(=O)(=O)c1ccc(C)cc1	Lmaj promast 66
CCCNS(=O)(=O)c1ccc(CCC(=O)Nc2cc(Cl)ccc2Oc2ccccc2)cc1	none (no result: Dynein cargo inh)
Cc1cc(C)c2nc(N3CCCN(C(=O)c4ccco4)CC3)c(C#N)cc2c1	none
CCC(=O)N1CCc2cc(S(=O)(=O)NC(Cc3ccccc3)C(=O)NC3CCCC3)ccc21 (centres undefined)	none
Cc1ccc(-c2cc(=O)c3cc(F)ccc3[nH]2)cc1	none (no result: bCat nuc transl)
COc1cccc(C(=O)N/N=C(/c2ccccc2)c2ccccn2)c1	Lmaj promast 99.9
COc1cc(/C=N/NC(=O)C23CC4CC(CC(C4)C2)C3)cc(Br)c1O	none
CCn1c(/C=C/c2ccccc2C)nc2ccccc2c1=O	none (no result: MT stabilize HCS, Lmaj promast)
CC1CCc2nn(CC(=O)Nc3ccc(F)cc3F)cc2C1 (centres undefined)	none
NC(=O)C1CCCN(Cc2ccc(Cl)cc2)C1 (centres undefined)	Lmaj promast 79
CCOc1ccc(-c2nc(-c3ccncc3)no2)cc1OCC	Lmaj promast 89
CNC(=S)NCCc1c[nH]c2ccc(OC)cc12	none
COc1ccc(CN2CCN(Cc3cccc(OC)c3)C(CCO)C2)cc1 (centres undefined)	Lmaj promast 71
CN(C)CCOCCSc1ccc(Cl)cc1	Lmaj promast 98
O=S(=O)(c1ccccc1)N(CC(O)Cn1c2ccccc2c2ccccc21)c1ccccc1 (centres undefined)	Lmaj promast 100
CC(=N)c1c(O)c2ccccc2oc1=O	none (no result: MT stabilize HCS, Lmaj promast)
CCN(CC)S(=O)(=O)c1ccc(OC)c(NC(=S)Nc2cccc(C)c2C)c1	Lmaj promast 97.5
COc1cc(/C=N/NC(=O)c2[nH]nc3c2CCc2ccccc2-3)ccc1O	MT stabilize HCS 23.8
Cc1cc(C(=O)COC(=O)c2ccc[nH]c2=O)c(C)n1-c1ccccc1	Lmaj promast 71
Cc1cc(C)c2nc(NNC(=O)c3ccc(S(=O)(=O)N4CCCC(C)C4)cc3)sc2c1 (centres undefined)	Lmaj promast 97.5 (no result: HSV augment)
COc1ccc(Cn2c(-c3ccc(C)cc3)c[n+]3ccccc23)cc1	Lmaj promast 99.7
Cc1nc(NC(=O)c2ccco2)sc1-c1csc(Nc2ccc(Cl)cc2Cl)n1	Lmaj promast 73.7 (no result: bCat nuc transl)
O=C(NN1C(=O)C2C3C=CC(C3)C2C1=O)c1ccccc1 (centres undefined)	none
Clc1ncnc2scc(-c3ccccc3)c12	none
CC1CCc2c(sc(NC(=O)CCCn3cnc([N+](=O)[O-])n3)c2C(N)=O)C1 (centres undefined)	Lmaj promast 92
O=C(NCc1cccs1)Nc1cccc(Cl)c1	none (no result: bCat nuc transl)
Cc1ccc(S(=O)(=O)N(Cc2ccc(F)cc2)Cc2ccco2)cc1	none
CS(=O)(=O)NN1C(=O)c2ccccc2NC1c1ccccc1 (centres undefined)	none
CC(C)C(=O)Nc1nnc(SCC(=O)NC2CC2)s1	none
COc1ccc2c(c1)OC(O)(C(F)(F)F)CC2=O (centres undefined)	none
CCOC(=O)C1=C(C)N(C)C(=O)NC1c1c(C)nn(-c2ccccc2)c1C (centres undefined)	none (no result: bCat nuc transl)
Cc1nc2c(C)cccc2cc1C(=O)N/N=C/c1ccc(C(=O)O)cc1	none
O=C(NN1C(=O)c2ccccc2NC1c1ccc([N+](=O)[O-])o1)c1ccc(Br)cc1 (centres undefined)	Lmaj promast 95.5
O=C(Nc1ccccc1)/C(=C/c1ccccc1)c1ccccc1	Lmaj promast 98
COCCNC(=O)/C(C#N)=C1\N=C(N)c2ccccc21	Lmaj promast 59
CCc1cc2cc(C)cc(C)c2nc1Cl	none
